Key:
Rattus norvegicus [1] = assay: Cholesterol-lowering activity in propylthiouracil-induced hypercholesterolemic rat model assessed as change in plasma cholesterol at 20 mg/kg administered intragastrically relative to control; type: functional; conditions: route intragastric
In short: (§1)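 Male rats made hypercholesterolemic with propylthiouracil; compounds given intragastrically. Read-out is the percent change in plasma cholesterol concentration versus control. n=8 for control and for treated animals. Significance is by Student's t, with t greater than 1.65 taken as p < 0.05.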

Rattus norvegicus [2] = assay: Cholesterol-lowering activity in propylthiouracil-induced hypercholesterolemic rat model assessed as change in plasma cholesterol at 10 mg/kg administered intragastrically relative to control; type: functional; conditions: route intragastric; in short: as §1
Mus musculus [3] = assay: Uterotropic activity in immature mouse assessed as change in uterus weight at 250 mg/kg, sc relative to control; type: organism-based; set-up: dose 250 mg/kg, route subcutaneous; conditions: in vivo
In short: (§2)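 Immature mice dosed subcutaneously or intragastrically. Uterine weight (mg) is compared between treated and control groups, reported as mean ± spread. n=10 for control and for treated animals.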

Rattus norvegicus [4] = assay: Cholesterol-lowering activity in propylthiouracil-induced hypercholesterolemic rat model assessed as change in plasma cholesterol at 5 mg/kg administered intragastrically relative to control; type: functional; conditions: route intragastric; in short: as §1
Mus musculus [5] = assay: Uterotropic activity in immature mouse assessed as change in uterus weight at 625 mg/kg, sc relative to control; type: organism-based; set-up: dose 625 mg/kg, route subcutaneous; conditions: in vivo; in short: as §2
Mus musculus [6] = assay: Uterotropic activity in immature mouse assessed as change in uterus weight at 25 mg/kg, sc relative to control; type: Functional, organism-based; set-up: dose 25 mg/kg, route subcutaneous; conditions: in vivo; in short: as §2
Mus musculus [7] = assay: Uterotropic activity in immature mouse assessed as change in uterus weight at 250 mg/kg administered intragastrically relative to control; type: organism-based; set-up: dose 250 mg/kg, route intragastric; conditions: in vivo, po; in short: as §2
Rattus norvegicus [8] = assay: Hypolipidemic activity in normal rat assessed as reduction in cholesterol level at 0.2 % administered in diet for 5 days; type: functional; set-up: scale not given: the % may be the effect or the level left
In short: (§3)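 Normal rats received compound at 0.2% in the diet. Plasma cholesterol and triglyceride are expressed as % of control. n=8 for control and for treated animals. Significance is by Student's t, with t greater than 1.65 taken as p < 0.05.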

Rattus norvegicus [9] = assay: Hypolipidemic activity in normal rat assessed as reduction in triglyceride level at 0.2 % administered in diet for 5 days; type: functional; set-up: scale not given: the % may be the effect or the level left; in short: as §3

| Structure (SMILES) | Activity (Rattus norvegicus [2]) [%] | Activity (Mus musculus [3]) [mg] | Activity (Mus musculus [6]) [mg] | further results |
| --- | --- | --- | --- | --- |
| CC1(C)CCc2c1ccc1c2CCc2cc(O)ccc2-1 | -16 | 22.6 |  | Activity (Rattus norvegicus [1]): -10%; Activity (Rattus norvegicus [4]): 4%; Activity (Mus musculus [5]): 34.9 mg |
| COc1ccc2c(c1)CCc1c-2ccc2c1CCC2(C)C | 1 | 22.6 |  |  |
| CCN(CC)CCOc1ccc2c(c1)CCc1c-2ccc2c1CCC2(C)C.O=C(O)C(=O)O | -19 |  | 16.4 | Activity (Rattus norvegicus [4]): -14% |
| CC1(C)CCc2c1ccc1c2CCc2cc(OCCN3CCCC3)ccc2-1 | -17 |  | 11.2 | Activity (Rattus norvegicus [4]): -5%; Activity (Mus musculus [7]): 8.1 mg |
| CC(C)(Oc1ccc2c(c1)CCc1c-2ccc2c1CCC2(C)C)C(=O)O | -18 |  | 17.2 | Activity (Rattus norvegicus [8]): 75%; Activity (Mus musculus [7]): 8.4 mg; Activity (Rattus norvegicus [9]): 69% |
| CCOC(=O)C(C)(C)Oc1ccc2c(c1)CCc1c-2ccc2c1CCC2(C)C | -9 |  |  |  |
| CN1C(=O)[C@@H]2CC[C@@H]1[C@@H](OC(=O)C(C)(C)Oc1ccc3c(c1)CCc1c-3ccc3c1CCC3(C)C)C2 | -4 |  |  |  |
| CC(Oc1ccc2c(c1)CCc1c-2ccc2c1CCC2(C)C)C(=O)O (configuration not stated) | 3 |  |  |  |
| CCOC(=O)COc1ccc2c(c1)CCc1c-2ccc2c1CCC2(C)C | 8 |  |  |  |
| CC(C)(CO)Oc1ccc2c(c1)CCc1c-2ccc2c1CCC2(C)C | -25 | 13.4 |  |  |
| COC(=O)CCC(=O)OCC(C)(C)Oc1ccc2c(c1)CCc1c-2ccc2c1CCC2(C)C | -18 | 15.7 |  |  |
| CC(C)(COC(=O)CCC(=O)O)Oc1ccc2c(c1)CCc1c-2ccc2c1CCC2(C)C | -7 |  | 20.6 |  |
| CCOC(=O)C(C)(C)Oc1ccc(Cl)cc1 [CLOFIBRATE] | 1 |  |  | Activity (Rattus norvegicus [8]): 72%; Activity (Rattus norvegicus [9]): 43% |
